This is a sample that favours compounds with a hit; in the whole collection about 1.9% have one here.
CSN inh: CSN deneddylation inhibition. Q92905. Purified CSN, SCF-Nedd8-OG deneddylation, fluorescence polarization. inhibition, % at 12.5 µM. 360,000 compounds, 0.38% hits. AID 651999;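 active means pattern-corrected inhibition above about 35%, with an unprinted fluorescence ratio check between 0.5 and 1.5, limit read from the data, passing the limit was not always enough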
Target sequence (Q92905 whole entry, looked up, one chain of several): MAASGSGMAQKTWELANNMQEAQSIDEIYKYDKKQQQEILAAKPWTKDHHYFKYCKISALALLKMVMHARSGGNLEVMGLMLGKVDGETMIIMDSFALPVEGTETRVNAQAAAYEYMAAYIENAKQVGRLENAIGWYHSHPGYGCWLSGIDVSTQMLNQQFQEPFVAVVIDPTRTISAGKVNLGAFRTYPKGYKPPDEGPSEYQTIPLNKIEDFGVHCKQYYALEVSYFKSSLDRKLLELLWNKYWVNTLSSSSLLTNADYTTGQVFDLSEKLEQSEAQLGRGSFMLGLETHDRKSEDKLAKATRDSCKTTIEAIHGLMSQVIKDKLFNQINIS
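Schedule: reaction 90 min, room temperature / Assay system: HEK293T-derived human Csn5 enzyme / Input: Csn5 at 0.24 nM final / Measure: inhibition of Csn5 cleavage, % / Control set: substrate-only high control, full reaction low control / Technique: fluorescence polarization of the substrate / Buffer or medium: Tris/NaCl/DTT buffer, pH 7.5 / Reagent: SCFSkp2-Nedd8OG substrate at 10 nM final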
Scp-1 inhibitor: blocks human Scp-1 phosphatase activity | Recombinant Scp1, phosphopeptide, malachite green phosphate absorbance | inhibition, % at 20 µM | 340,000 compounds, 0.88% hits | AID 493091;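 active means inhibition above about 50% at 20 µM, limit read from the data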
Target sequence (Q9GZU7 76-261 limits assumed): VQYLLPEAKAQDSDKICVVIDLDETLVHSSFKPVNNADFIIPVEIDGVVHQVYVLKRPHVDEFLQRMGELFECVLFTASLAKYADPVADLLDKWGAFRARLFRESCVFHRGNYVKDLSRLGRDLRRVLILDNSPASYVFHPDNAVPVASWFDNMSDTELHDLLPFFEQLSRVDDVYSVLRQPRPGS
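Incubation: 45 min enzyme reaction at room temperature / System: truncated SCP-1 phosphatase (76-261aa) / Reagent: Phospho 17-mer peptide substrate / Buffer or medium: Acidic Tris acetate buffer with magnesium and detergent / Signal: absorbance at 630 nm / Doses: one concentration, 20 µM, with 1.0% DMSO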
STEP block: blocks human striatal-enriched tyrosine phosphatase. P54829. recombinant STEP, OMFP fluorogenic substrate, fluorescence. inhibition, % at 20 µM. 360,000 compounds, 0.25% hits. AID 588621;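 active means inhibition at 20 µM, scaled per plate between control wells, above about 37%, limit read from the data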
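Also added – OMFP at 25 µM · Test system – STEP tyrosine phosphatase · Technique – FITC-channel fluorescence of OMFP product · Schedule – 20 min at room temperature, dark · Evaluation – control-normalized % inhibition with plate pattern correction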
SUMO1-SIM PPI: alters human SUMO1 binding to SIM partners; P63165; SUMO1 binding to a labelled peptide, TR-FRET, 1 h; inhibition, % at 20 µM; 360,000 compounds, 0.33% hits; in the data active means inhibition above about 37%
DNMT1 block: DNMT1 (human) enzyme inhibition | P26358 | DNMT1 molecular beacon, Hinp1I cleavage, fluorescence | inhibition (reported as % activation of signal), % at 10 µM | 360,000 compounds, 0.83% hits | AID 588458; in the data active means inhibition above about 50%
LMPTP block: blocks human LMPTP phosphatase; P24666; recombinant LMPTP-A, OMFP fluorogenic substrate, fluorescence intensity; inhibition, % at 20 µM; 360,000 compounds, 0.22% hits;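 active means compounds that cut the enzyme signal by at least half of the control window in the single-dose screen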
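Material: LMPTP-A; amount: 0.625 nM enzyme; doses: single 20 µM dose; times: reaction 50 min, room temperature, dark; technique: fluorescence intensity of OMFP turnover product; benchmarks: no-enzyme and uninhibited controls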
DNMT1 interf DR: beacon fluorescence artifact, dose response counter-screen; shares compounds with DNMT1 block; molecular beacon fluorescence, spectral interference counter-screen; IC50, µM; 200 tested, under 10 active; AID 602382; call rule not given here
DNMT1 confirm: DNMT1 inhibition confirmation, single concentration; inhibition, % at 10 µM; 2,300 compounds, 8% hits; shares compounds with DNMT1 block; DNMT1 molecular beacon HinP1I cleavage, fluorescence;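 active means average inhibition of at least 30% in the single-concentration confirmation test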
Beacon interf: beacon fluorescence artifact counter-screen. AID 602387. activation (fluorescence interference), % at 10 µM. DNMT1 molecular beacon spectral interference counterscreen, fluorescence 485/520. shares compounds with DNMT1 block. 2,300 compounds, 1% hits;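 active means activation of at least 30% at 10 µM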;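 further: DNMT1 catalytic domain with a HinP1I cleavage step and a FAM/dabcyl DNA beacon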
Large screens that a line does not name were inactive (follow-up assays come after a bar, where shown).

O=C(COC(=O)c1cc(Cl)cc(Cl)c1)NCc1ccco1	none
CC(C)Oc1ccc(S(=O)(=O)N2CCCCC2)cc1NC(=O)C1CSC2(C)CCC(=O)N12 (stereo not drawn)	none
COc1ccc(Cc2nc3ccc(C(=O)NCCSC)cc3o2)cc1	DNMT1 block 54.8 | DNMT1 confirm inactive | Beacon interf inactive
Cc1ccc(OCc2ccoc2C(=O)O)cc1C	DNMT1 block 54 | DNMT1 confirm inactive | Beacon interf inactive
Cc1ccc(OCc2ccc(C(=O)O)o2)cc1C	none
CC(C)(C)C(=O)Cn1ncc(Cl)c(Cl)c1=O	none
Cc1cccc(Cl)c1OCCCn1ccnc1	DNMT1 block 67 | DNMT1 confirm inactive | Beacon interf inactive
Cc1ccc(C(=O)NNCC(=O)Nc2ccc(Cl)cc2F)cc1	none
COc1ccc(/C=N/NC(=O)c2cccc([N+](=O)[O-])c2)c2ccccc12	DNMT1 block 51 | DNMT1 confirm inactive | Beacon interf inactive
COc1cc2cc(Oc3ccc4ccc(=O)oc4c3)c(=O)oc2cc1O[C@@H]1O[C@H](CO)[C@@H](O)[C@H](O)[C@H]1O	CSN inh 38, DNMT1 block 105 | DNMT1 interf DR inactive | DNMT1 confirm 61 | Beacon interf inactive
Cc1cc(NC(=O)CSc2nc3sc4c(c3c(=O)n2C)CCCC4)no1	DNMT1 block 56 | DNMT1 confirm inactive | Beacon interf inactive
COc1ccccc1NS(=O)(=O)c1cc2c3c(c1)CCN3C(=O)CC2	DNMT1 block 84 | DNMT1 confirm inactive | Beacon interf inactive
CC1(C(=O)Nc2ccc3[nH]ncc3c2)CCN1C(=O)C/C=C/c1ccccc1 (stereo not drawn)	none (no result: Scp-1 inhibitor)
COC1CCCN(Cc2c(C(=O)N3CCN(C4CCCCC4)CC3)nc3ccccn23)C1 (stereo not drawn)	none
COc1ccc(/C=N/NC(=O)c2nc(Cl)c(Cl)c(N)c2Cl)cc1COc1ccc(F)cc1F	DNMT1 block 53 | DNMT1 confirm inactive | Beacon interf inactive
CC(C)C[C@@H]1O[C@H](CCc2ccccc2)Cc2[nH]c(=S)[nH]c(=O)c21	none (no result: Scp-1 inhibitor, STEP block, DNMT1 block)
CCCCN(C(=O)CSc1ncnc2sccc12)c1c(N)n(Cc2ccccc2)c(=O)[nH]c1=O	none
Cc1ccc(NC(=O)COC(=O)Cn2c(C)csc2=O)c([N+](=O)[O-])c1	DNMT1 block 51 | DNMT1 confirm inactive | Beacon interf inactive
NS(=O)(=O)c1ccc(CCNC(=O)c2cnc(Cl)c(Cl)c2)cc1	none
Cc1ccc(C)c(NC(=S)N(CCc2ccncc2)C(C)C)c1	none
c1ccc(-c2nccc(-c3ccc(-n4cnc5ccccc54)cc3)n2)cc1	CSN inh 73, DNMT1 block 82 | DNMT1 confirm inactive | Beacon interf inactive
Cc1cc(/C=C2/SC(=O)NC2=O)c(C)n1-c1ccc(N2CCOCC2)cc1	none
COc1ccc(O)c(C(c2c(C)[nH][nH]c2=O)c2c(C)[nH][nH]c2=O)c1	SUMO1-SIM PPI 43, DNMT1 block 53 | DNMT1 confirm inactive | Beacon interf inactive
CC(C)(C)c1ccc(OCC(=O)Nc2ccc(-c3nc4cccnc4o3)cc2)cc1	DNMT1 block 55 | DNMT1 confirm inactive | Beacon interf inactive
CC(C)c1ccc(-c2nc(N3CCOCC3)[nH]c(=O)c2C#N)cc1	none
COc1ccc(C2C=CC(=O)CC2)c(OC)c1 (stereo not drawn)	none (no result: Scp-1 inhibitor, STEP block, DNMT1 block)

Screening data (PubChem)
